The values that follow come from ChEMBL document CHEMBL2440065, “Identification of a novel benzoxazolone derivative as a selective, orally active 18 kDa translocator protein (TSPO) ligand” (J Med Chem, 2013).

≈ marks a conversion by molar mass, not a printed value.

One data set concerns Mus musculus. In words: Neurotoxicity in ddY mouse assessed as motor impairment at 300 mg/kg, po after 1 hr by horizontal rotarod test. The note with it: in vivo. Format: toxicity, organism-based. The arrangement: dose 300 mg/kg, route oral. On the technique in general: In the rotarod test animals must keep their balance on a rotating rod.
Data set [1] is described as follows: Solubility of the compound at pH 6.8. The conditions noted are these: buffer. Format: physicochemical. The method, boiled down:
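Solubility measured in pH 6.8 buffer containing bile acids; compound tested as free base and as HCl salt.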

Data set [2] can be described thus: Ratio of drug level in brain to blood in rat at 10 mg/kg, po. The arrangement: dose 10 mg/kg, route oral. The data set is classed as ADME, organism-based. In outline:
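Rats dosed orally at 10 mg/kg (HCl salt); brain and blood drug concentrations measured and expressed as brain/blood ratio.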

Data set [3] can be described thus: Solubility of the compound at pH 2.5 by HPLC analysis. Format: physicochemical. The conditions noted are these: buffer. In outline: (§1)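 Compound (1 mg) shaken in 0.4 mL buffered solution at pH 7.4 or pH 2.5, then centrifuged; dissolved compound in the supernatant quantified by HPLC.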
Data set [4] can be described thus: Displacement of [3H]batrachotoxin from rat brain sodium channel site 2. Format: tissue-based. (Loss of bound radioactivity is the signal in a displacement assay; it reports binding, not function.)
Data set [5] can be described thus: Solubility of the compound at pH 7.4 by HPLC analysis. The data set is classed as physicochemical. The conditions noted are these: buffer. In outline:
as §1

Data set [6] can be described thus: Metabolic stability in rat liver S9 fraction assessed as compound remaining at 1 uM after 30 mins in presence of NADPH. The data set is classed as ADME, subcellular. The conditions noted are these: read-out: Stability.
Data set [7] has as its target Translocator protein (Rattus norvegicus, UniProt P16257). In words: Displacement of [3H]PK11195 from Sprague-Dawley rat kidney TSPO after 1 hr by liquid scintillation counting analysis.
The nature of data set [8]: Metabolic stability in human liver S9 fraction assessed as compound remaining at 1 uM after 30 mins. Format: ADME, subcellular. The conditions noted are these: read-out: Stability.
Data set [9] has as its target Translocator protein (Homo sapiens, UniProt P30536). In words: Displacement of [3H]PK11195 from TSPO in human U-87 MG cells after 1 hr by liquid scintillation counting analysis. The data set is classed as cell-based.
In data set [10] the target is Amine oxidase [flavin-containing] A (Homo sapiens, UniProt P21397). In words: Inhibition of human MAO-A at 10 uM.
Amine oxidase [flavin-containing] A, sequence (P21397 whole entry): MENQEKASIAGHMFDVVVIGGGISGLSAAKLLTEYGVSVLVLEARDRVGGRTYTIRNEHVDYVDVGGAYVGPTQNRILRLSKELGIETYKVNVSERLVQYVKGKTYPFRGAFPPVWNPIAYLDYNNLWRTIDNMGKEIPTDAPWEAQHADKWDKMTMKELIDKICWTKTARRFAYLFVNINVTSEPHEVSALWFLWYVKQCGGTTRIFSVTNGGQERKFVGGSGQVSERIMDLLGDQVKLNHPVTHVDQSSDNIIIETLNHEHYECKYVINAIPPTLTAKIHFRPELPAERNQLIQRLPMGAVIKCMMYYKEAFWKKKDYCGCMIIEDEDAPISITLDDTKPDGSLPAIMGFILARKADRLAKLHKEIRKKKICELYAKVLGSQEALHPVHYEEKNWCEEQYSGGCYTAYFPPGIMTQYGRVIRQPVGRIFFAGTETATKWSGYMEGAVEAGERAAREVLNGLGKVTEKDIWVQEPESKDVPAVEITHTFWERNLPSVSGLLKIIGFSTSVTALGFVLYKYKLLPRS

Translocator protein (Rattus norvegicus, UniProt P16257), sequence (P16257 whole entry, looked up): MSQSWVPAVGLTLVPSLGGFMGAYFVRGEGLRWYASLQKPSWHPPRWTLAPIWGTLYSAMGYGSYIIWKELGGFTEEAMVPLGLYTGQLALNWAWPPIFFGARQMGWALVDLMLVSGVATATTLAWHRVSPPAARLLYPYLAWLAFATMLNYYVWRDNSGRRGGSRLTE
Translocator protein (Homo sapiens, UniProt P30536), sequence (P30536 whole entry): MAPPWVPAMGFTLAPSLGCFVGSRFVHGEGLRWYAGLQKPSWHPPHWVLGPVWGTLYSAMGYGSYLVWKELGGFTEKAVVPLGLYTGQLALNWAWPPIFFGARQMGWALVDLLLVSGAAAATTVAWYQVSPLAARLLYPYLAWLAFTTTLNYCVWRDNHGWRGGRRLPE

On to `CN(C(=O)Cn1c(=O)oc2ccc(-c3ccc(OC(F)(F)F)cc3)cc21)c1cccnc1.Cl`, for which the Activity entry with Mus musculus was “Toxic”. Also, the solubility in [1] came to 0.023 mg/mL. In [2], the Kp came out at 1.3.

Consider `CN(C(=O)Cn1c(=O)oc2ccc(-c3cccnc3)cc21)c1ccc(C(F)(F)F)cc1`, for which the solubility was 0.42 mg/mL (≈ 983 µM) in data set [3] and 0.001 mg/mL (≈ 2.34 µM) in data set [5]. Also, the IC50 in data set [4] is over 10000 nM. Besides, the remaining at 0.5 h, 1 µM came to 38% in [6] and 84% in data set [8]. For the same compound, the Ki at Translocator protein [7] worked out at 8.6 nM; at Translocator protein [9] it was 8 nM. The “inhibition (INH)” value in [10] is on record as “Not Active”.

Broadly, the solubility is the concentration that dissolves in the medium under given conditions. One may read the Kp as the ratio of the level in a tissue or fluid to that in plasma or blood. One may read the IC50 as the point on the concentration scale where inhibition reaches its midpoint. A high value points to lower potency. As usually defined, the Ki is a dissociation constant, usually derived from enzyme kinetics or from competition with a known ligand. A lower Ki goes with a stronger hold on the target.
